Results gathered from unrelated publications.
Protocols differ between the studies behind these lines.
PIK3CA E545K: Phosphatidylinositol 4,5-bisphosphate 3-kinase catalytic subunit alpha isoform (PIK3CA, Homo sapiens, UniProt P42336, E545K)
PIK3CA I800L: Phosphatidylinositol 4,5-bisphosphate 3-kinase catalytic subunit alpha isoform (PIK3CA, Homo sapiens, UniProt P42336, I800L)
PIK3CA E545A: Phosphatidylinositol 4,5-bisphosphate 3-kinase catalytic subunit alpha isoform (PIK3CA, Homo sapiens, UniProt P42336, E545A)
PIK3CA Q546K: Phosphatidylinositol 4,5-bisphosphate 3-kinase catalytic subunit alpha isoform (PIK3CA, Homo sapiens, UniProt P42336, Q546K)
PIK3CA H1047Y: Phosphatidylinositol 4,5-bisphosphate 3-kinase catalytic subunit alpha isoform (PIK3CA, Homo sapiens, UniProt P42336, H1047Y)
PIK3CA M1043I: Phosphatidylinositol 4,5-bisphosphate 3-kinase catalytic subunit alpha isoform (PIK3CA, Homo sapiens, UniProt P42336, M1043I)
PIK3CA H1047L: Phosphatidylinositol 4,5-bisphosphate 3-kinase catalytic subunit alpha isoform (PIK3CA, Homo sapiens, UniProt P42336, H1047L)
PIK3CA C420R: Phosphatidylinositol 4,5-bisphosphate 3-kinase catalytic subunit alpha isoform (PIK3CA, Homo sapiens, UniProt P42336, C420R)
PIK3CA: Phosphatidylinositol 4,5-bisphosphate 3-kinase catalytic subunit alpha isoform (PIK3CA, Homo sapiens, UniProt P42336)
PIK3CA E542K: Phosphatidylinositol 4,5-bisphosphate 3-kinase catalytic subunit alpha isoform (PIK3CA, Homo sapiens, UniProt P42336, E542K)

target	observed	method	concentration	remaining binding	Compound
PIK3CA E545K	binding	competition with immobilised ligand	0.1 µM	67%	C[C@@H](c1ccc(-n2cnc3c(N)ncnc32)cc1)N1CCc2nn(C)c(Cc3ccccc3)c2C1=O
PIK3CA I800L	binding	–	10 µM	18%	CN1CCN(c2ccc(Nc3nccc(-c4cccc([N+](=O)[O-])c4)n3)cc2C(F)(F)F)CC1
PIK3CA E545A	cell-free assay	competition with immobilised ligand	5 µM	99%	COc1ncc2cc3ccccc3nc2c1C#N
PIK3CA Q546K	cell-free assay	competition with immobilised ligand	0.1 µM	76%	Cn1nc(C(=O)NCc2ccc(C(=O)O)cc2)cc1-c1ccc2[nH]ccc2c1
PIK3CA I800L	binding	–	1 µM	63%	CN(C)c1nccc(-c2cnc3ncccn23)n1
PIK3CA H1047Y	binding	competition with immobilised ligand	1 µM	95%	O=C(NCCCN1CCOCC1)c1ccc(Nc2ncc(Cl)c(-c3ccc(Cl)s3)n2)cc1
PIK3CA E545A	binding	competition with immobilised ligand	1 µM	0.5%	C=CC(=O)N1CCC(C(=O)NCC(=O)N2CCN(c3nc(-c4cnc(N)nc4C(F)F)nc(N4CCOCC4)n3)CC2)CC1
PIK3CA E545K	binding	–	1 µM	100%	CN(CCCC(F)(F)F)c1nccc(-c2cnn3ncccc23)n1
PIK3CA M1043I	cell-free assay	competition with immobilised ligand	0.3 µM	8.1%	Cc1cc(-c2cc(C(F)(F)F)ccc2O[C@H]2C[C@@]2(CNS(=O)(=O)c2ccc([N+](=O)[O-])cc2)c2ccc(F)cc2F)[nH]n1
PIK3CA H1047L	binding	–	1 µM	100%	CN(c1nccc(-c2cnn3ncccc23)n1)C1CC1
PIK3CA H1047L	cell-free assay	competition with immobilised ligand	1 µM	87%	CSc1cccnc1N1CCN(Cc2nc3ccccc3[nH]2)CC1
PIK3CA Q546K	binding	–	1 µM	100%	N[C@@H]1CCN(c2nccc(-c3cnn4ncccc34)n2)C1
PIK3CA H1047L	cell-free assay	competition with immobilised ligand	1 µM	77%	O=C(NCc1ncc(C(F)(F)F)cc1Cl)c1ccc2c(c1)C1(CCS(=O)(=O)CC1)[C@H](C1CC1)N2S(=O)(=O)c1ccc(F)cc1
PIK3CA C420R	binding	–	1 µM	100%	CN(C)c1nccc(-c2cnn3ncccc23)n1
PIK3CA	cell-free assay	competition with immobilised ligand	0.1 µM	97%	CCN(CC)Cc1cc(Nc2ccnc3cc(Cl)ccc23)ccc1O
PIK3CA E545K	binding	competition with immobilised ligand	10 µM	94%	c1cncc(-c2cccc(Nc3nccc(NC4CCCCC4)n3)c2)c1
PIK3CA H1047Y	binding	–	10 µM	90%	CN1CCN(c2ccc(Nc3nccc(-c4ccccc4)n3)cc2C(F)(F)F)CC1
PIK3CA C420R	binding	competition with immobilised ligand	1 µM	88%	O=C(c1ccc(Nc2nccc(-c3cc4ccccc4s3)n2)cc1)N1CCC(N2CCCC2)CC1
PIK3CA E542K	binding	competition with immobilised ligand	1 µM	100%	CNC(=O)[C@@H]1CC[C@@H](n2c(-c3ccc4cnccc4c3)nc3ccc(C(=O)NCc4cccc(C(N)=O)c4)cc32)C1

target	observed	method	concentration	remaining binding	Compound
PIK3CA M1043I	binding	competition with immobilised ligand	1 µM	80%	O=C(NCCCN1CCOCC1)c1ccc(Nc2nccc(-c3cc4ccccc4s3)n2)cc1
PIK3CA E542K	cell-free assay	competition with immobilised ligand	1 µM	100%	CN1CCN(c2cnc3c(C4CCN(C(=O)c5ccc(OC(F)(F)F)cc5N)CC4)ncnc3c2)CC1
PIK3CA E545K	binding	competition with immobilised ligand	1 µM	65%	COc1cnc(Nc2cccc(S(N)(=O)=O)c2)nc1N1CCN(c2ccccc2)C(=O)C1
PIK3CA	cell-free assay	competition with immobilised ligand	1 µM	76%	Nc1cnc(N2CCc3cc(S(=O)(=O)Nc4c(F)cc(Cl)cc4F)cc(N4CCCC4=O)c32)nc1
PIK3CA E542K	binding	–	1 µM	95%	COc1ccnn2ncc(-c3ccnc(N(C)C)n3)c12
PIK3CA Q546K	cell-free assay	competition with immobilised ligand	1 µM	66%	CS(=O)(=O)c1cc(C2(NC(=O)c3cncc4c3cnn4-c3ccc(F)cc3)CC2)ccn1
PIK3CA E542K	binding	competition with immobilised ligand	1 µM	100%	O=C(c1ccc(Nc2ncc(Cl)c(-c3ccc(Cl)s3)n2)cc1)N1CCC(N2CCCC2)CC1
PIK3CA E542K	binding	competition with immobilised ligand	1 µM	78%	O=C(NCC1CCOCC1)c1n[nH]cc1NC(=O)c1c(F)cccc1F
PIK3CA Q546K	binding	competition with immobilised ligand	1 µM	90%	O=C(c1ccc(Nc2ncc(Cl)c(-c3cc4ccccc4s3)n2)cc1)N1CCC(N2CCCC2)CC1
PIK3CA Q546K	cell-free assay	competition with immobilised ligand	1 µM	79%	CN(C)CC#Cc1ccc(OCCCc2sc(N3CCc4cccc(C(=O)Nc5nc6ccccc6s5)c4C3)nc2C(=O)O)c(F)c1
PIK3CA H1047Y	binding	competition with immobilised ligand	1 µM	100%	CCN1CCN(Cc2ccc(C(=O)Nc3ccc(C)c(Oc4ccc5c(c4)CC(=O)N5)c3)cc2C(F)(F)F)CC1
PIK3CA E542K	binding	competition with immobilised ligand	1 µM	91%	Nc1ncc2c(n1)-c1c([nH]c3ccc(C#CC4CC4)cc13)CCCC2
PIK3CA E542K	binding	–	1 µM	82%	C[C@@H]1CCN(c2nccc(-c3cnn4ncccc34)n2)C1
PIK3CA C420R	binding	competition with immobilised ligand	1 µM	95%	COc1cnc(Nc2cccc(S(N)(=O)=O)c2)nc1N1CCN(c2ccccc2)CC1
PIK3CA	cell-free assay	competition with immobilised ligand	10 µM	80%	CC(C)(C)c1ccc(-c2nc(CBr)nn2-c2cccc(O)c2)cc1
PIK3CA C420R	binding	–	1 µM	46%	CN(C)c1ncc(F)c(-c2cnn3ncccc23)n1
PIK3CA	cell-free assay	competition with immobilised ligand	1 µM	83%	CS(=O)(=O)NCC[C@H](NC(=O)c1cncc2c1cnn2-c1ccc(F)cc1)c1ccnc(S(C)(=O)=O)c1
PIK3CA E545A	binding	competition with immobilised ligand	1 µM	100%	O=C(Nc1c[nH]nc1C(=O)NC1CCNCC1)c1cc(F)cc(F)c1
